The results in this text go back to ChEMBL document CHEMBL4622983, “Structure-Activity Relationship Studies of α-Ketoamides as Inhibitors of the Phospholipase A and Acyltransferase Enzyme Family” (J Med Chem, 2020).

What is called IC50 is the concentration that inhibits the measured activity by half. Read a high IC50 as a need for much substance. As usually defined, the pIC50 is the IC50 on a negative log10 scale, so that one unit is a factor of ten. Low values mean a large IC50, high ones a small IC50.

Holding throughout (type): cell-free, HEK-293T
In test [1] the target is T1, Phospholipase A and acyltransferase 2 (Homo sapiens, UniProt Q9NWW9).
T1 sequence (Q9NWW9 whole entry): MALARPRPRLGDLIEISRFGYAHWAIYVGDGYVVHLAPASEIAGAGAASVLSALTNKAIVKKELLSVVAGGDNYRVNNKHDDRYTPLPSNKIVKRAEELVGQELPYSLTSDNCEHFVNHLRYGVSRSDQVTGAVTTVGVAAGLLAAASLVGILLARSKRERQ
The experiment in a line: Inhibition of full-length C-terminal FLAG-tagged human PLAAT2 expressed in HEK293T cell lysate preincubated for 30 mins followed by MB064 addition and measured after 20 mins by SDS-PAGE based ABPP analysis. The method, boiled down: (§1)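 Dose–response competitive ABPP on cytosol only, from HEK293T overexpressing FLAG-tagged PLAAT. Inhibitor 30 min rt, then MB064 20 min rt. PLAAT2 0.25 μg/μL with 250 nM probe; PLAAT3 0.5 μg/μL with 250 nM; PLAAT4 and PLAAT5 1 μg/μL with 500 nM. Fluorescence normalized to Coomassie. IC50 from curves, reported as pIC50 ± SEM, n = 3.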

Test [2] deals with T2, Phospholipase A and acyltransferase 3 (Homo sapiens, UniProt P53816).
T2 sequence (P53816 whole entry): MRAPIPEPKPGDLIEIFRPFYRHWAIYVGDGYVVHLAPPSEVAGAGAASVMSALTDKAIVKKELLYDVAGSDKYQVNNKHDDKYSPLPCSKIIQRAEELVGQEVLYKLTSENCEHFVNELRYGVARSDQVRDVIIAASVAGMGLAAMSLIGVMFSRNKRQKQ
The test can be described thus: Inhibition of full-length C-terminal FLAG-tagged human PLAAT3 expressed in HEK293T cell lysate preincubated for 30 mins followed by MB064 addition and measured after 20 mins by SDS-PAGE based ABPP analysis. As to conditions: for pIC50: hek-293t. The method, boiled down: as §1

The target of test [3] is T3, Phospholipase A and acyltransferase 4 (Homo sapiens, UniProt Q9UL19).
T3 sequence (Q9UL19 whole entry): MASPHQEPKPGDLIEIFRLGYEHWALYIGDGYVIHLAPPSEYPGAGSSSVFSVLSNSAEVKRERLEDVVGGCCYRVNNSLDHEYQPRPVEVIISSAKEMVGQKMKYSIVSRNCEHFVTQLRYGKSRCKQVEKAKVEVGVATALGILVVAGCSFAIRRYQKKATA
The experiment in a line: Inhibition of full-length C-terminal FLAG-tagged human PLAAT4 expressed in HEK293T cell lysate preincubated for 30 mins followed by MB064 addition and measured after 20 mins by SDS-PAGE based ABPP analysis. The gist of the method:
as §1

In test [4] the target is T4, Phospholipase A and acyltransferase 5 (Homo sapiens, UniProt Q96KN8).
T4 sequence (Q96KN8 whole entry): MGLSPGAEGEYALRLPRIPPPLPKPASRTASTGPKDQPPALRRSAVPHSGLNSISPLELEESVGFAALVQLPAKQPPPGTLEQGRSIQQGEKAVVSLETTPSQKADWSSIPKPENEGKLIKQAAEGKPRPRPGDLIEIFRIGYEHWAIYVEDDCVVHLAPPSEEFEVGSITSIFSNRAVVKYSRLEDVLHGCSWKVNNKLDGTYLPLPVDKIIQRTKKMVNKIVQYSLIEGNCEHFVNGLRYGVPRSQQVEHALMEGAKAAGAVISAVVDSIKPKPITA
The experiment in a line: Inhibition of full-length C-terminal FLAG-tagged human PLAAT5 expressed in HEK293T cell lysate preincubated for 30 mins followed by MB064 addition and measured after 20 mins by SDS-PAGE based ABPP analysis. The method, boiled down:
as §1

On to `O=C(CCc1ccc(Cl)cc1)C(=O)N1CC[C@@H](c2ccccc2)C1`, for which the IC50 in test [1], in test [2], in test [3] and in test [4] was more than 10000 nM each time.

With `O=C(CCCc1ccccc1)C(=O)NCCc1ccc(O)cc1`, the concentration for half-maximal inhibition (IC50) is 1260 nM in test [1], 1580 nM in test [2], 2510 nM in test [3] and 158 nM in test [4].

Turning to `O=C(/C=C/c1ccccc1)C(=O)NCCc1ccccc1`, the IC50 in test [1] was 7940 nM; in test [2], 1580 nM; in test [3] it was 10000 nM; in test [4], 6310 nM.

Take `CCNC(=O)C(=O)CCc1ccc(Cl)cc1`: the IC50 in test [1] was 2510 nM; in test [2] it was 7940 nM; in test [3], 3980 nM; in test [4], 1000 nM.

Take `O=C(NCCc1ccccc1)C(=O)c1ccccc1`: the 50% inhibitory concentration (IC50) in test [1], in test [2], in test [3] and in test [4] was more than 10000 nM throughout.

As for `O=C(/C=C/c1cccc(Br)c1)C(=O)NCCc1ccccc1`, the IC50 in test [1] is more than 10000 nM; in test [2] it was more than 10000 nM; in test [3] it was 7940 nM; in test [4], 3160 nM.

`O=C(CCCc1ccccc1)C(=O)NCCc1ccc(Br)cc1`: the half-maximal inhibitory concentration (IC50) was 251 nM in test [1], 158 nM in test [2], 200 nM in test [3] and 10 nM in test [4].

For `O=C(CCc1ccc(Cl)cc1)C(=O)N1CCCC[C@H]1c1ccccc1`, the IC50 in test [1], in test [2], in test [3] and in test [4] was more than 10000 nM in each case.

On to `O=C(CCCc1ccccc1)C(=O)NCCc1ccccc1Cl`, for which the IC50 in test [1] is 6310 nM; in test [2] it was 1260 nM; in test [3] it was 2510 nM; in test [4] it was 794 nM.

Take `O=C(CCc1ccc(Cl)cc1)C(=O)NCCCCc1ccccc1`: the IC50 is 631 nM in test [1], 1000 nM in test [2], 1580 nM in test [3] and 200 nM in test [4].

For the molecule `O=C(CCc1ccc(Cl)cc1)C(=O)NCc1ccccc1`, the 50% inhibitory concentration (IC50) was 2510 nM in test [1], 1580 nM in test [2], 2510 nM in test [3] and 251 nM in test [4].

As for `O=C(CCc1ccccc1)C(F)(F)C(=O)NCCc1ccccc1`, the IC50 in test [1], in test [2], in test [3] and in test [4] was more than 10000 nM throughout.

Take `O=C(CCc1ccccc1Cl)C(=O)NCCc1ccccc1`: the IC50 in test [1] was 1260 nM; in test [2] it was 2000 nM; in test [3] it was 2510 nM; in test [4] it was 1580 nM.

For `COc1ccc(CCNC(=O)C(=O)CCCc2ccccc2)cc1`, the IC50 is 1580 nM in test [1], 794 nM in test [2], 1580 nM in test [3] and 79.4 nM in test [4].

Consider `O=C(CCCc1ccccc1)C(=O)NCCc1ccccc1`, for which the IC50 was 501 nM in test [1], 398 nM in test [2], 631 nM in test [3] and 100 nM in test [4].

`CCOC(=O)C(F)(F)C(O)CCc1ccccc1` (stereo unspecified): the IC50 in test [1], in test [2], in test [3] and in test [4] was more than 10000 nM in each case.

On to `CN(C)C(=O)C(=O)CCc1ccc(Cl)cc1`, for which the IC50 in test [1], in test [2], in test [3] and in test [4] was more than 10000 nM throughout.

As to `O=C(/C=C/c1ccc(Cl)cc1)C(=O)NCCc1ccccc1`, the half-maximal inhibitory concentration (IC50) in test [1] is 1580 nM; in test [2] it was 2510 nM; in test [3] it was 2510 nM; in test [4], 631 nM.

Take `O=C(CCCc1ccccc1)C(=O)NCCc1ccc(Oc2cnccn2)cc1`: the concentration for half-maximal inhibition (IC50) was 501 nM in test [1], 251 nM in test [2], 631 nM in test [3] and 63.1 nM in test [4].

As for `Cc1ccc(CCC(=O)C(=O)NCCc2ccccc2)cc1`, the IC50 is 5010 nM in test [1], 2000 nM in test [2], 1580 nM in test [3] and 2510 nM in test [4].

As for `O=C(CCCc1ccccc1)C(=O)NCCc1ccc(Oc2ncccn2)cc1`, the IC50 was 2000 nM in test [1], 2000 nM in test [2], 1260 nM in test [3] and 251 nM in test [4].

For `COCCN(CCOC)C(=O)C(=O)CCc1ccc(Cl)cc1`, the IC50 in test [1], in test [2], in test [3] and in test [4] was more than 10000 nM throughout.

Regarding `COc1ccc(/C=C/C(=O)C(=O)NCCc2ccccc2)cc1`, the half-inhibitory concentration (IC50) in test [1] is 1580 nM; in test [2], 5010 nM; in test [3], 2510 nM; in test [4] it was 1000 nM.

Consider `O=C(CCc1ccc(Cl)c(Cl)c1)C(=O)NCCc1ccccc1`, for which the half-inhibitory concentration (IC50) was 2000 nM in test [1], 100 nM in test [2], 1000 nM in test [3] and 100 nM in test [4].

As to `O=C(CCCc1ccccc1)C(=O)NCCc1ccc(Oc2ccc(C(F)(F)F)nc2)cc1`, the IC50 is 200 nM in test [1], 158 nM in test [2], 79.4 nM in test [3] and 79.4 nM in test [4].

`COc1ccc(CCC(=O)C(=O)NCCc2ccccc2)cc1`: the IC50 was 3160 nM in test [1], 3160 nM in test [2], 1260 nM in test [3] and 1260 nM in test [4].

Take `O=C(CCc1ccc(Cl)cc1)C(=O)NCCc1ccccc1`: in test [2], the pIC50 was 6.

`O=C(CCc1ccccc1)[C@H](F)C(=O)NCc1ccccc1`: the 50% inhibitory concentration (IC50) in test [1], in test [2], in test [3] and in test [4] was more than 10000 nM in each case.

`COc1ccc(CCNC(=O)C(=O)CCCc2ccccc2)cc1OC`: the 50% inhibitory concentration (IC50) in test [1] was 5010 nM; in test [2], 1000 nM; in test [3] it was 6310 nM; in test [4], 316 nM.

For `Cc1ccc(CCNC(=O)C(=O)CCCc2ccccc2)cc1`, the half-maximal inhibitory concentration (IC50) in test [1] is 2000 nM; in test [2] it was 126 nM; in test [3] it was 1260 nM; in test [4], 39.8 nM.

In the case of `O=C(CCc1cccc(Cl)c1)C(=O)NCCc1ccccc1`, the IC50 in test [1] is 2510 nM; in test [2], 1580 nM; in test [3], 1260 nM; in test [4], 1260 nM.

For the molecule `O=C(CCc1ccccc1)C(F)(F)C(=O)NCc1ccccc1`, the IC50 in test [1], in test [2], in test [3] and in test [4] was more than 10000 nM each time.

As to `O=C(/C=C/c1ccc(Br)cc1)C(=O)NCCc1ccccc1`, the IC50 is 5010 nM in test [1], 2510 nM in test [2], 6310 nM in test [3] and 631 nM in test [4].

Turning to `CCN(CCc1ccccc1)C(=O)C(=O)CCc1ccc(Cl)cc1`, the IC50 in test [1], in test [2], in test [3] and in test [4] was more than 10000 nM each time.

Turning to `O=C(CCCc1ccccc1)C(=O)NCCc1ccc(Cl)cc1Cl`, the concentration for half-maximal inhibition (IC50) was 1260 nM in test [1], 251 nM in test [2], 794 nM in test [3] and 63.1 nM in test [4].

Take `CC(=O)C(=O)NCCc1ccccc1`: the IC50 in test [1], in test [2], in test [3] and in test [4] was more than 10000 nM each time.

Take `O=C(NCCc1ccccc1)C(=O)c1ccc(Cl)cc1`: the IC50 in test [1], in test [2], in test [3] and in test [4] was more than 10000 nM in each case.

For the molecule `O=C(CCCc1ccccc1)C(=O)NCCc1cccc(Cl)c1`, the IC50 was 794 nM in test [1], 200 nM in test [2], 1000 nM in test [3] and 50.1 nM in test [4].

On to `O=C(CCc1ccc(Cl)cc1)C(=O)N1CCCCC1`, for which the IC50 in test [1], in test [2], in test [3] and in test [4] was more than 10000 nM throughout.

Regarding `O=C(CCCc1ccccc1)C(=O)NCCc1ccc(Oc2ccc(C(F)(F)F)cn2)cc1`, the negative logarithm of the IC50 (pIC50) in test [2] was found to be 7. The results for the IC50 in test [3] and in test [4] were 631 nM and 31.6 nM, respectively.
